Data set [1] deals with Eukaryotic translation initiation factor 2-alpha kinase 1 (Mus musculus) (UniProt Q9Z2R9). In words: Activation of HRI in mouse KLN cells transfected with 5'UTR of ATF-4 mRNA fused firefly luciferase mRNA and 5'UTR lacking uORF fused renila luciferase mRNA assessed as increase in eIF2alpha phosphorylation by measuring ratio of firefly luciferase to renila luciferase at 1.25 uM after 16 hrs. It counts as cell-based.

The nature of data set [2]: Antiproliferative activity against human CRL2813 cells after 5 days by sulforhodamine B assay. It counts as functional, cell-based. The conditions noted are these: CRL2813, 120 h. In a few lines:
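CRL-2813 melanoma cells grown 5 days with 0.5–20 μM compound, then fixed in cold 10% TCA and stained with sulforhodamine B. Bound dye measured. Growth % = 100×(T−T0)/(C−T0), with T0 at time zero. IC50 is the concentration giving 50% growth inhibition.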

Data set [3] deals with Eukaryotic translation initiation factor 2-alpha kinase 1 (Mus musculus) (UniProt Q9Z2R9). In words: Activation of HRI in mouse KLN cells transfected with 5'UTR of ATF-4 mRNA fused firefly luciferase mRNA and 5'UTR lacking uORF fused renila luciferase mRNA assessed as increase in eIF2alpha phosphorylation by measuring ratio of firefly luciferase to renila luciferase after 16 hrs. It counts as cell-based.

For data set [4] the target is unchanged. In words: Activation of HRI in mouse KLN cells transfected with 5'UTR of ATF-4 mRNA fused firefly luciferase mRNA and 5'UTR lacking uORF fused renila luciferase mRNA assessed as increase in eIF2alpha phosphorylation by measuring ratio of firefly luciferase to renila luciferase at 5 uM after 16 hrs. It counts as cell-based.
Data set [5] is described as follows: Effect on beta actin protein expression in human CRL2813 cells at 5 uM after 8 hrs by Western blot analysis. It counts as ADME, cell-based. The conditions noted are these: crl2813, 8 h. In a few lines:
(§1)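 CRL-2813 cells at 70% confluence in serum-containing, antibiotic-free medium; treated at 5 μM for 8 h. Lysed in M-PER on ice for 30 min, equal protein by BCA, SDS-PAGE and immunoblot for CHOP, cyclin D1 and β-actin. Blots representative of three independent experiments.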

Data set [6] concerns the target Eukaryotic translation initiation factor 2-alpha kinase 1 (Homo sapiens) (UniProt Q9BQI3). Briefly: Activation of HRI in human CRL2813 cells assessed as induction of CHOP mRNA level at 5 uM by real-time PCR relative to 18S RNA. It is filed as cell-based. In a few lines: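 Fold induction of CHOP mRNA in cells treated at 5 μM, normalized to 18S RNA and expressed relative to DMSO (set to 1). Triplicate samples, three independent experiments, mean ± SEM.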

For data set [7] the target is unchanged. Briefly: Activation of HRI in human CRL2813 cells assessed as increase in eIF2alpha phosphorylation at 5 uM after 2 hrs by Western blot analysis. It counts as cell-based. In a few lines: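 Adherent CRL-2813 melanoma cells exposed to 5 μM for 2 h. Lysates immunoblotted with anti-phosphoserine-51 eIF2α and anti-total eIF2α antibodies after BCA normalization and SDS-PAGE. Gels representative of three independent experiments.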

For data set [8] the target is unchanged. In words: Activation of HRI in human CRL2813 cells assessed as increase in CHOP protein expression at 5 uM after 8 hrs by Western blot analysis. It counts as cell-based. In a few lines: as §1
The target is the same in data set [9]. In words: Activation of HRI in human CRL2813cells assessed as decrease in cyclin D1 protein expression at 5 uM after 8 hrs by Western blot analysis. In a few lines: as §1

Active and inactive are the calls of the source. The rule behind the calls is not given here.

We go through 23 compounds from ChEMBL document CHEMBL4011623, “Development of 1-((1,4-trans)-4-Aryloxycyclohexyl)-3-arylurea Activators of Heme-Regulated Inhibitor as Selective Activators of the Eukaryotic Initiation Factor 2 Alpha (eIF2α) Phosphorylation Arm of the Integrated Endoplasmic Reticulum Stress Response” (J Med Chem, 2017).

Chain of Eukaryotic translation initiation factor 2-alpha kinase 1 (Homo sapiens) (Q9BQI3 whole entry): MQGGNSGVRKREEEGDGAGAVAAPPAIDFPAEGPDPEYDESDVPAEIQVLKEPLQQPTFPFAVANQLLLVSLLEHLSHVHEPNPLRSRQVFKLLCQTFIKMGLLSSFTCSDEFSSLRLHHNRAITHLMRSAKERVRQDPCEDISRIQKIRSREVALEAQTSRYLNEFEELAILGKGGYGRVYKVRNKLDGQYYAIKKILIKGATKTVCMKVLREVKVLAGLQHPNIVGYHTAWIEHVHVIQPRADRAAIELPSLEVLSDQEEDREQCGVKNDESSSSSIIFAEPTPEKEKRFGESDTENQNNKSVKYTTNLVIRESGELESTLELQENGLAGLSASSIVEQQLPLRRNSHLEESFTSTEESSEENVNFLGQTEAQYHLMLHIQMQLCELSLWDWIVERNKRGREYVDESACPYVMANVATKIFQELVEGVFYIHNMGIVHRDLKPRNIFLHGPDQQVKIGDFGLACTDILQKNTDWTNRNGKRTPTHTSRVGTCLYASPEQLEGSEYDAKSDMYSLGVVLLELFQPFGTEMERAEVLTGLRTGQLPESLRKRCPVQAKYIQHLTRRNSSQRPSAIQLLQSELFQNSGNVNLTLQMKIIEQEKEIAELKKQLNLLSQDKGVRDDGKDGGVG
Chain of Eukaryotic translation initiation factor 2-alpha kinase 1 (Mus musculus) (Q9Z2R9 whole entry, the tested form may be a part): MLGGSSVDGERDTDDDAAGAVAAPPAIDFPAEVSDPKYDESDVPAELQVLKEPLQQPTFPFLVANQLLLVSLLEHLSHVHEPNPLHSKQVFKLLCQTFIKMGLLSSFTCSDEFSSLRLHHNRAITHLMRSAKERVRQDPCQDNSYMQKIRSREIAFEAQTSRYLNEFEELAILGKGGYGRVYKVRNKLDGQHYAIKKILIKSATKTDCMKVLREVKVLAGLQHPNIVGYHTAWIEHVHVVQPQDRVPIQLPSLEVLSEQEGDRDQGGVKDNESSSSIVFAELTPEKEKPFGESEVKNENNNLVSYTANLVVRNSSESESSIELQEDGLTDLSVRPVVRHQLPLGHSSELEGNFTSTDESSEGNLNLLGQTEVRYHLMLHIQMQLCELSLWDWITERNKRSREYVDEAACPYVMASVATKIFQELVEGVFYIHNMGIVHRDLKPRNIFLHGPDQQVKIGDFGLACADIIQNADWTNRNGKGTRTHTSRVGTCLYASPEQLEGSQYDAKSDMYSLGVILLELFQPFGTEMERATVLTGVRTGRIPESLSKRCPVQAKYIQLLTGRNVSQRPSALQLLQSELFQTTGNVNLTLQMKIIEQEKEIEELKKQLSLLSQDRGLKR

Take `N#Cc1cc(C(F)(F)F)ccc1O[C@H]1CC[C@H](NC(=O)Nc2cccc(C(F)(F)F)c2)CC1`: the results for the Ratio in data set [1] and in data set [4] were 1.01 and 6.3, respectively. The compound further displayed an IC50 in data set [2] of 1.47 µM. The Activity result in data set [3] was “Dose-dependent effect”.

On to `N#Cc1ccc(NC(=O)N[C@H]2CC[C@H](Oc3ccc(C(F)(F)F)cc3)CC2)cc1`, for which the Ratio in [1] was 3.38; in [4] it was 11.6. In data set [2], this compound displayed a concentration for half-maximal inhibition (IC50) of 0.49 µM. In addition, the values for the Activity result in data set [5] and in [3] were “Non-Toxic” and “Dose-dependent effect”, respectively. Also, the fold change (FC) in data set [6] worked out at 12.8. Also, the outcome in [7], in data set [8] and in data set [9] was Active.

For `O=C(Nc1cc(C(F)(F)F)cc(C(F)(F)F)c1)N[C@H]1CC[C@H](Oc2ccc(C(F)(F)F)cc2)CC1`, the Ratio in data set [1] was determined as 8.58; in data set [4] it was 30.7. Moreover, the IC50 in [2] was 0.45 µM. Further, the Activity result in data set [5] is “Non-Toxic”; in data set [3], “Dose-dependent effect”. Besides, the fold change (FC) in data set [6] was 14.5. For the same compound, the result in [7], in [8] and in [9] was Active.

Regarding `O=C(Nc1cccc(C(F)(F)F)c1)N[C@H]1CC[C@H](Oc2ccc(C(F)(F)F)cc2[N+](=O)[O-])CC1`, the Ratio in data set [1] amounted to 0.96; in data set [4], 3.28. Also, the half-maximal inhibitory concentration (IC50) in data set [2] is 5.51 µM. Moreover, the Activity result in data set [3] is “Dose-dependent effect”.

For the compound `CC(=O)Nc1cc(C(F)(F)F)ccc1O[C@H]1CC[C@H](NC(=O)Nc2cccc(C(F)(F)F)c2)CC1`, the Ratio stood at 0.84 in data set [1] and 3.9 in data set [4]. This compound also registered an IC50 in data set [2] of 1.46 µM. Further, the Activity result in data set [3] was “Dose-dependent effect”.

With `O=C(Nc1cccc(C(F)(F)F)c1)N[C@H]1CC[C@H](Oc2ccc(C(F)(F)F)cn2)CC1`, the Ratio in data set [1] amounted to 1.02; in data set [4] it was 6.11. The concentration for half-maximal inhibition (IC50) in data set [2] amounted to 1.57 µM. Besides, the Activity entry in data set [3] was “Dose-dependent effect”.

For `N#Cc1ccc(NC(=O)N[C@H]2CC[C@H](Oc3ccc(C#N)cc3)CC2)cc1`, the Ratio in data set [1] worked out at 1.03; in data set [4] it was 1.38. In data set [2], this compound displayed a 50% inhibitory concentration (IC50) of 9.03 µM. Further, in [3], the Activity entry was “Dose-dependent effect”.

On to `N#Cc1cccc(NC(=O)N[C@H]2CC[C@H](Oc3ccc(C(F)(F)F)cc3)CC2)c1`, for which the Ratio in data set [1] came out at 0.96; in data set [4], 7. In data set [2], this compound returned an IC50 of 0.94 µM. Further, the Activity result in [3] was “Dose-dependent effect”.

Turning to `NC(=O)c1cc(O[C@H]2CC[C@H](NC(=O)Nc3cccc(OC(F)(F)F)c3)CC2)ccc1C(F)(F)F`, the Ratio in data set [1] stood at 1.04; in [4], 1.57. In data set [2], this compound displayed an IC50 of 3.66 µM. The Activity entry in data set [3] is “Dose-dependent effect”.

As for `N#Cc1ccc(NC(=O)N[C@H]2CC[C@H](Oc3ccc(C(F)(F)F)cc3)CC2)cc1C#N`, the Ratio was determined as 5.54 in data set [1] and 7.75 in [4]. This compound registered a half-inhibitory concentration (IC50) in data set [2] of 2.01 µM. Moreover, the figures for the Activity result in data set [5] and in [3] were “Non-Toxic” and “Dose-dependent effect”, respectively. For the same compound, the fold change (FC) in data set [6] was determined as 6.21. The result in data set [7], in data set [8] and in data set [9] was Active.

In the case of `O=C(Nc1ccc(Oc2ccc(C(F)(F)F)cc2)cc1)Nc1cccc(OC(F)(F)F)c1`, the Ratio was 2.37 in data set [1] and 6.73 in [4]. In addition, the 50% inhibitory concentration (IC50) in data set [2] was 0.5 µM. The Activity entry in [3] is “Dose-dependent effect”.

On to `O=C(Nc1ccc(Oc2ccc(C(F)(F)F)cc2)cc1)Nc1cccc(C(F)(F)F)c1`, for which the Ratio in [1] turned out to be 3.31; in data set [4] it was 8.99. In data set [2], the IC50 was determined as 0.44 µM. In data set [3], the Activity entry was “Dose-dependent effect”.

`O=C(Nc1cccc(C(F)(F)F)c1)N[C@H]1CC[C@H](Oc2ccc(OC(F)(F)F)cc2)CC1`: the Ratio in data set [1] came out at 3.37; in data set [4], 10.1. The compound further yielded a 50% inhibitory concentration (IC50) in data set [2] of 0.82 µM.

For the compound `NC(=O)c1cc(O[C@H]2CC[C@H](NC(=O)Nc3cccc(C(F)(F)F)c3)CC2)ccc1C(F)(F)F`, the results for the Ratio in data set [1] and in data set [4] were 0.79 and 1.12, respectively. In addition, the half-maximal inhibitory concentration (IC50) in data set [2] is 3.36 µM. In data set [3], the Activity result is “Dose-dependent effect”.

As to `O=C(Nc1cccc(OC(F)(F)F)c1)N[C@H]1CC[C@H](Oc2ccc(C(F)(F)F)cc2)CC1`, the Ratio is 5.2 in data set [1] and 13.6 in data set [4]. Besides, half-maximal inhibition in data set [2] (IC50) was put at 0.92 µM. The Activity result in data set [5] was “Non-Toxic”; in data set [3], “Dose-dependent effect”. Moreover, the fold change (FC) in [6] stood at 11.9. Also, the result in [7], in data set [8] and in data set [9] was Active.

`N#Cc1ccc(O[C@H]2CC[C@H](NC(=O)Nc3cccc(C(F)(F)F)c3)CC2)cc1`: the Ratio came to 0.92 in [1] and 3.23 in data set [4]. In data set [2], this compound came in with an IC50 of 6.06 µM. Also, the Activity result in data set [3] is “Dose-dependent effect”.

As for `O=C(Nc1cccc(OC(F)(F)F)c1)N[C@H]1CC[C@H](Oc2ccc(OC(F)(F)F)cc2)CC1`, the figures for the Ratio in [1] and in data set [4] were 2.87 and 10.7, respectively. Also, the concentration for half-maximal inhibition (IC50) in data set [2] came out at 1.45 µM. Moreover, in data set [3], the Activity result was “Dose-dependent effect”.

As for `N#Cc1cc(C#N)cc(NC(=O)N[C@H]2CC[C@H](Oc3ccc(C(F)(F)F)cc3)CC2)c1`, the Ratio in [1] is 1.51; in [4], 2.36. In data set [2], this compound showed an IC50 of 3.68 µM. Moreover, in [3], the Activity result was “Dose-dependent effect”.

Turning to `N#Cc1ccc(O[C@H]2CC[C@H](NC(=O)Nc3cccc(C#N)c3)CC2)cc1`, the Ratio worked out at 1.01 in data set [1] and 1.15 in data set [4]. In data set [2], this compound registered an IC50 of 8.2 µM. In addition, the Activity entry in [3] is “Dose-dependent effect”.

For the compound `NC(=O)c1cc(C(F)(F)F)ccc1O[C@H]1CC[C@H](NC(=O)Nc2cccc(OC(F)(F)F)c2)CC1`, the figures for the Ratio in [1] and in data set [4] were 0.88 and 5.13, respectively. Moreover, the concentration for half-maximal inhibition (IC50) in [2] stood at 1.53 µM. Moreover, the Activity entry in [3] was “Dose-dependent effect”.

As for `NC(=O)c1cc(C(F)(F)F)ccc1O[C@H]1CC[C@H](NC(=O)Nc2cccc(C(F)(F)F)c2)CC1`, the Ratio in data set [1] came out at 0.91; in [4] it was 1.49. Besides, half-maximal inhibition in [2] (IC50) was put at 2.76 µM. Further, the Activity result in data set [3] was “Dose-dependent effect”.

For the compound `O=C(Nc1cccc(C(F)(F)F)c1)N[C@H]1CC[C@H](Oc2ccc(C(F)(F)F)cc2)CC1`, the values for the Ratio in data set [1] and in data set [4] were 3.23 and 10.2, respectively. Moreover, the IC50 in data set [2] was determined as 0.54 µM. In addition, the values for the Activity result in data set [5] and in data set [3] were “Non-Toxic” and “Dose-dependent effect”, respectively. The fold change (FC) in data set [6] is 4.72. For the same compound, the result in data set [7], in data set [8] and in data set [9] was Active.

With `CC(=O)Nc1cc(C(F)(F)F)ccc1O[C@H]1CC[C@H](NC(=O)Nc2cccc(OC(F)(F)F)c2)CC1`, the Ratio in [1] was found to be 0.85; in [4], 4.31. The compound also gave a half-maximal inhibitory concentration (IC50) in data set [2] of 1.5 µM. Besides, the Activity entry in [3] was “Dose-dependent effect”.
